Experimental data as given in publication PMC4633020 (Journal of medicinal chemistry, 2015).
“Also recorded” adds a separate entry of the source.

What was measured:
E. faecium NCTC 7171 = experiment: MIC, broth microdilution; assay type: cell-based, Enterococcus faecium; conditions: SAR discussion, E. faecium NCTC 7171
[1] = Plasma-protein binding, equilibrium dialysis; assay type: in vitro ADME; conditions: human plasma
[2] = In vitro metabolic stability in human liver S9; assay type: in vitro ADME; conditions: calculated from in vitro half-life in human liver S9
PBP2a of S. aureus = PBP2a of S. aureus (Staphylococcus aureus, UniProt P07944); experiment: BOCILLIN FL binding assay for PBP2a; conditions: at concentrations of up to 100 μg/mL
Sequence of PBP2a of S. aureus (P07944 whole entry): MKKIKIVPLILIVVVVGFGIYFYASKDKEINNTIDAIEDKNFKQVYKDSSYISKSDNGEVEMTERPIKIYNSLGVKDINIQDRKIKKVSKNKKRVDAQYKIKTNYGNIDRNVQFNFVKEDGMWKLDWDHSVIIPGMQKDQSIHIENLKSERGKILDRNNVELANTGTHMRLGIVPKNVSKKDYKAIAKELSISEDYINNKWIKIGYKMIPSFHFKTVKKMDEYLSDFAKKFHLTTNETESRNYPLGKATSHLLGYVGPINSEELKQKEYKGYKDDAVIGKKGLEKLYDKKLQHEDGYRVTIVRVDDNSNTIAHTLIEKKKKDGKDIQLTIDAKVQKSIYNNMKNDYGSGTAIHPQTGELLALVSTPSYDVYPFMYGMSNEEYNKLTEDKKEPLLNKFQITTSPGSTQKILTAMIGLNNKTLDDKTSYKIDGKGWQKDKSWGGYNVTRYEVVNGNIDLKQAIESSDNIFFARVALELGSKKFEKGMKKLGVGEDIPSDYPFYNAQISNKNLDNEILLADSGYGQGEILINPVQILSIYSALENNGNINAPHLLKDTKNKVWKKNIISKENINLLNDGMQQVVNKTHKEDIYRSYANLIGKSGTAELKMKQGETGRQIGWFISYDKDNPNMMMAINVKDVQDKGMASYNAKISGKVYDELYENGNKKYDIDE

[3] = system: PBPs in the E. faecium membrane fractions; experiment: PBP inhibition in E. faecium membrane fractions; assay type: binding; conditions: data less clear due to low PBP copy numbers
Hemolysis assay = conditions: red blood cells
PBP5fm of E. faecium = experiment: BOCILLIN FL binding assay for PBP5fm; conditions: at up to 100 μg/mL
How it was run: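 Recombinant PBP5 (aa 34-678, E. faecium D63r) carried an N-terminal His-tag, was expressed in E. coli BL21(DE3), and was purified by anion exchange then metal chelate column. Enzyme (40 μM final) was preincubated with test compound in 25 mM Hepes, 1 M NaCl, pH 7.0 at 37 °C. BOCILLIN FL (30 μM final) was then added, with incubations of 20 min. Labelling was read by 12% SDS-PAGE fluorescence scan and band quantitation against a no-inhibitor control.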

[4] = marketed antibiotics; cited from earlier work

In the case of `CC1=C(C(N)=O)C(C2CCCCC2)n2nc(SCc3ccccc3)nc2N1` (centres unmarked) [Compound 42], the “antibacterial activity against E. faecium (in words)” value (from here on “antibacterial activity”) (E. faecium NCTC 7171) is reported as “devoid of activity”.

In the case of `CCOC(=O)C1=C(C)Nc2nc(SCc3ccccc3)nn2C1c1ccc(N(C)C)cc1` (centres unmarked) [Compound 43], the “antibacterial activity” value (E. faecium NCTC 7171) is reported as “lost antimicrobial activity”.

In the case of `CNC(=O)C1=C(C)Nc2nc(SCc3ccccc3)nn2C1c1ccc(N(C)C)cc1` (centres unmarked) [Compound 45], the “antibacterial activity” value (E. faecium NCTC 7171) is reported as “slight reduction of activity”.

With `CN(C)c1ccc(C2C3=C(CCCC3=O)Nc3nc(SCc4ccccc4)nn32)cc1` (centres unmarked) [Compound 46] the “antibacterial activity” value (E. faecium NCTC 7171) was “abolished activity”.

In the case of `CC1=C(C(=O)Nc2ccccc2)C(c2ccc(N(C)C)cc2)n2nc(SCc3ccccc3)nc2N1` (centres unmarked) [Compound 51], the “antibacterial activity” value (E. faecium NCTC 7171) is reported as “slight reduction of activity”.

In the case of `CC1=C(C(N)=O)C(c2ccc(N(C)C)cc2)n2nc(SCCNC(=O)OCc3ccccc3)nc2N1` (centres unmarked) [Compound 72], the “antibacterial activity” value (E. faecium NCTC 7171) is reported as “not tolerated”.

For `CC1=C(C(N)=O)C(c2ccc(C(C)C)cc2)n2nc(SCCNC(=O)OCc3ccccc3)nc2N1` (centres unmarked) [Compound 73], the “antibacterial activity” value (E. faecium NCTC 7171) was “not tolerated”.

With `CC1=C(C(N)=O)C(c2ccc(C(=O)O)cc2)n2nc(SCCNC(=O)OCc3ccccc3)nc2N1` (centres unmarked) [Compound 74] the “antibacterial activity” value (E. faecium NCTC 7171) was “not tolerated”.

In the case of `CC1=C(C(N)=O)C(c2ccc(N(C)C)cc2)n2nc(SCc3ccncc3)nc2N1` (centres unmarked) [Compound 75], the “antibacterial activity” value (E. faecium NCTC 7171) is reported as “loss of activity”.

For `CC1=C(C(N)=O)C(c2ccc(N(C)C)cc2)n2nc(Sc3ccccn3)nc2N1` (centres unmarked) [Compound 76], the “antibacterial activity” value (E. faecium NCTC 7171) was “loss of activity”.

In the case of `CC1=C(C(N)=O)C(c2ccc(N(C)C)cc2)n2nc(SCc3ccc(C(F)(F)F)cc3)nc2N1` (centres unmarked) [Compound 80], the “antibacterial activity” value (E. faecium NCTC 7171) is reported as “no activity”.

For `CC1=C(C(N)=O)C(c2ccc(N(C)C)cc2)n2nc(SCc3ccc(OC(F)(F)F)cc3)nc2N1` (centres unmarked) [Compound 81], the “antibacterial activity” value (E. faecium NCTC 7171) was “no activity”.

In the case of `CC1=C(C(N)=O)C(c2ccc(N(C)C)cc2)n2nc(SCc3ccc(SC(F)(F)F)cc3)nc2N1` (centres unmarked) [Compound 82], the “antibacterial activity” value (E. faecium NCTC 7171) is reported as “as active as compound 1”.

With `CC1=C(C(N)=O)C(c2ccc(N(C)C)cc2)n2nc(SCc3ccc([N+](=O)[O-])cc3)nc2N1` (centres unmarked) [Compound 83, 2-(4-Nitrobenzylthio)-7-(4-dimethylaminophenyl)-5-methyl-4,7-dihydro[1,2,4]triazolo[1,5-a]pyrimidine-6-carboxamide] the “antibacterial activity” value (E. faecium NCTC 7171) was “as good as compound 16”, the “Plasma-protein binding (in words)” value [1] was “high” and the Apparent intrinsic clearance [2] was under 10.4 mLmin^−1kg^−1.

With `CC1=C(C(N)=O)C(c2ccc(N(C)C)cc2)n2nc(SCc3ccc(C#N)cc3)nc2N1` (centres unmarked) [Compound 84, 2-(4-Cyanobenzylthio)-7-(4-dimethylaminophenyl)-5-methyl-4,7-dihydro-[1,2,4]triazolo[1,5-a]pyrimidine-6-carboxamide] the “inhibition of recombinant PBP2a” value (PBP2a of S. aureus) was “lacked the ability to inhibit; also recorded: did not inhibit”, the “inhibition of PBPs in E. faecium membranes” value [3] was “did not inhibit” and the hemolysis at 64 μg/mL (Hemolysis assay) was 1 to 2%. For the same molecule, the “antibacterial activity” value (E. faecium NCTC 7171) was “as active as compound 1”, the Apparent intrinsic clearance [2] was under 10.4 mLmin^−1kg^−1 and the “inhibition of PBP5fm” value (PBP5fm of E. faecium) was “lacked the ability to inhibit; also recorded: did not inhibit”.

In the case of `CCCCCCCCCC(=O)N[C@@H](Cc1c[nH]c2ccccc12)C(=O)N[C@H](CC(N)=O)C(=O)N[C@@H](CC(=O)O)C(=O)N[C@@H]1C(=O)NCC(=O)N[C@@H](CCCN)C(=O)N[C@@H](CC(=O)O)C(=O)N[C@H](C)C(=O)N[C@@H](CC(=O)O)C(=O)NCC(=O)N[C@H](CO)C(=O)N[C@@H]([C@H](C)CC(=O)O)C(=O)N[C@@H](CC(=O)c2ccccc2N)C(=O)O[C@@H]1C` [daptomycin], the plasma protein binding [4] is listed as over 91%.

For `Cc1onc(-c2ccccc2)c1C(=O)N[C@@H]1C(=O)N2[C@@H]1SC(C)(C)[C@@H]2C(=O)O` [oxacillin], the plasma protein binding [4] is given as over 91%.

For `CO[C@H]1/C=C/O[C@@]2(C)Oc3c(C)c(O)c4c(O)c(c(/C=N/N5CCN(C)CC5)c(O)c4c3C2=O)NC(=O)/C(C)=C\C=C\[C@H](C)[C@H](O)[C@@H](C)[C@@H](O)[C@@H](C)[C@H](OC(C)=O)[C@@H]1C` [rifampicin], the plasma protein binding [4] is given as over 91%.

For teicoplanin, the plasma protein binding [4] is given as over 91%.
